CHRM5 agonist: human M5 muscarinic receptor agonists, primary screen, CHO-K1 cells, Fluo-8 calcium fluorescence; activation, % at 3 µM; Muscarinic acetylcholine receptor M5 (Homo sapiens), P08912; CHO-K1 hM5 cells; 0% DMSO wells, 100% maximal acetylcholine response; 0.19% of 360,000 active; AID 624037, 2012;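 active = activation above the run's mean over test compounds plus 3 SD, cut at about 23% in these data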;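 also: signal is peak over basal fluorescence ratio across the kinetic read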
CHRM5 antagonist: human M5 muscarinic receptor antagonists, primary screen, CHO cells, Fluo-8 calcium fluorescence; Muscarinic acetylcholine receptor M5 (Homo sapiens), P08912; CHO-hM5 cells, ACh EC80; inhibition, % at 3 µM; 0.59% of 360,000 active;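 active = inhibition above a per-plate cutoff, the mean of that plate's test compounds plus 3 SD, cut at about 27% in these data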;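 also: 0% = acetylcholine EC80 with DMSO and 100% = DMSO without agonist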
M4 antag: human M4 muscarinic receptor antagonists, primary screen, CHO cells, Fluo-8 calcium fluorescence; AID 624125, 2012; inhibition, % at 3 µM; CHO-hM4 cells, ACh EC80; Muscarinic acetylcholine receptor M4 (Homo sapiens), P08173; 0.73% of 360,000 active;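 active = inhibition above its plate's cutoff, the mean inhibition of sample wells plus 3 SD, cut at about 27% in these data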;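 also: 0% = acetylcholine EC80 with DMSO and 100% = DMSO without agonist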
Target sequence (P08173 whole entry, looked up): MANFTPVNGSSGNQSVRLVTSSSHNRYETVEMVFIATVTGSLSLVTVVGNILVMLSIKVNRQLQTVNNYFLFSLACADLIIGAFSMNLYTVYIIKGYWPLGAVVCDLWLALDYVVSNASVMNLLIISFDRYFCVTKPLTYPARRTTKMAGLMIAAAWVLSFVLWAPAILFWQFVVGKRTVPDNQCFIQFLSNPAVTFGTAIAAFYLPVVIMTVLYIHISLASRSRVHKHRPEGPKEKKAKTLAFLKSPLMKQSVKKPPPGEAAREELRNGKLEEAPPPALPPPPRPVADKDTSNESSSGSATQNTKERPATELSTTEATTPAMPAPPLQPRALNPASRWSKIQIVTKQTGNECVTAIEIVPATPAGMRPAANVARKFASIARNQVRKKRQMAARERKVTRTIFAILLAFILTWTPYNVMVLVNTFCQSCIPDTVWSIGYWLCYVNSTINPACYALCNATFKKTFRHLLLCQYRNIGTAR
M4 ag: human M4 muscarinic receptor agonists, primary screen, CHO-K1 cells, Fluo-8 calcium fluorescence; activation, % at 3 µM; CHO-K1 hM4/Gqi5; vehicle 0%, full acetylcholine response 100%; 0.14% of 360,000 active; AID 624127, 2012;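 active = activation above the run mean over all test wells plus 3 SD, cut at about 32% in these data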;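 also: peak over basal fluorescence ratio per well then scaled between controls; 0% = DMSO wells and 100% = acetylcholine at EC100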
CHRM5 PAM: human M5 muscarinic receptor positive allosteric modulators, primary screen, CHO-K1 cells, Fluo-8 calcium fluorescence; Muscarinic acetylcholine receptor M5 (Homo sapiens), P08912; CHO-K1 hM5, ACh EC20 PAM; 0% = ACh EC20, 100% = ACh EC100; activation, % at 3 µM; 0.3% of 360,000 active; AID 624038, 2012;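 active = activation above the run cutoff, the mean activation of all test compounds plus 3 SD, cut at about 18% in these data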
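Assay system: CHO-K1 hM5 cells / Incubation: Fluo-8 loading 80 min at 37 °C plus 30 min room temperature / Technique: Fluo-8 calcium dye fluorescence, kinetic read / Repeats: single replicate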
CHRM4 PAM: human M4 muscarinic receptor positive allosteric modulators, primary screen, CHO-K1 cells, Fluo-8 calcium fluorescence; AID 624126, 2012; activation, % at 3 µM; Muscarinic acetylcholine receptor M4 (Homo sapiens), P08173; 0.4% of 360,000 active; CHO-K1 hM4/Gqi5, ACh EC20; 0% = ACh EC20, 100% = maximal ACh;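 active = activation above its plate's cutoff, the mean activation of sample wells plus 3 SD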
Numbers without * were called inactive. Most compounds without a hit are left out; they make up all but 1.8% or so of the library.

SMILES | CHRM5 agonist | CHRM5 antagonist | M4 antag | M4 ag | CHRM5 PAM | CHRM4 PAM
COc1ccccc1CNC(=O)COC(=O)c1cc(=O)[nH]c2ccccc12 | 2 | 14 | -8 | 7 | -3 | -4
CCOC(=O)c1cc(OCC)c2c(ccc3ccccc32)n1 | -3 | -12 | -6 | 1 | 6 | 3
CCn1c(C)cc(/C=C2\NC(=O)N(Cc3ccc(Cl)cc3)C2=O)c1C | 5 | -5 | 31* | 2 | 0 | 9
CCOC(=O)C1CCN(C(=O)c2ccccc2NS(=O)(=O)c2ccc(F)cc2)CC1 | -1 | 5 | -2 | 3 | -10 | -4
O=C(Nc1nncs1)C1CCCC1 | 6 | -9 | -8 | 1 | 19* | -2
Cc1cc2cc(CNC(=O)c3ccc(S(=O)(=O)N(C)C)cc3)ccc2n1C | -1 | 2 | -3 | 2 | -4 | -7
COc1ccc(NS(=O)(=O)c2c(C)cc(C)cc2C)cc1 | -11 | 5 | 1 | -1 | 26* | -5
O=C(NC(Nc1nc2ccc([N+](=O)[O-])cc2s1)(C(F)(F)F)C(F)(F)F)c1ccccc1Cl | 6 | 49* | 15 | 7 | -19 | -10
CC(=O)Nc1ccc2ccccc2c1 | 2 | -4 | 6 | 1 | 0 | 11
COc1ccc(-n2nnnc2C(c2ccccc2)N2CCN(C/C=C/c3ccccc3)CC2)cc1 (stereo unspecified) | -8 | 72* | 32* | 3 | -22 | -16
COc1ccc(CNC[C@@H](CCCCN(C)Cc2ccc(OC)cc2)N2C[C@H](c3ccccc3)N(CCc3ccc(Cl)c(Cl)c3)C(=O)C2=O)cc1 | -3 | 14 | 21 | 60* | -3 | 3
COC(=O)c1ccc2c(c1)C(C)(C)C(/C=C/c1ccc(O)cc1)=[N+]2C | 22 | 9 | 14 | 7 | 5 | -9
Cn1nnnc1SCCNCc1ccccc1OCc1ccc(Cl)cc1 | -2 | 7 | 27* | 4 | -4 | -27
O=C(NCC1CCCO1)c1ccccc1 (stereo unspecified) | -7 | -4 | 5 | 0 | 1 | 0
CCC1CCCCN1C(=O)CCNC(=O)Cn1cnc2ccccc2c1=O (stereo unspecified) | 1 | 7 | 0 | 1 | 1 | -8
CCc1ccc(OCC(=O)Nc2ccncc2)cc1 | 5 | 14 | 4 | 8 | -16 | -9
Cc1ccc2c(Cl)cc(Cl)c(OCC(=O)NC3CCS(=O)(=O)C3)c2n1 (stereo unspecified) | 2 | 10 | 3 | 2 | -1 | -1
CCCC(=O)NC1=C(Cl)C(=O)c2ccccc2C1=O | 20 | 32* | 61* | 12 | 1 | -8
O=c1c2ccccc2nc2sc(Nc3cccc(Cl)c3)nn12 | 6 | -15 | 7 | 1 | 20* | -1
COc1cccc(OCc2cc(C(=O)N3CCN(C4CCCC4)CC3)no2)c1 | -8 | 29* | 1 | 4 | -6 | -6
COc1cc2c(cc1OC)CN(C(=O)c1cccc(S(=O)(=O)N(C)C)c1)CC2 | 5 | -5 | 29* | 1 | 14 | 17
CC12CCC(C(N)C1=O)C2(C)C (stereo unspecified) | 2 | 14 | 7 | 0 | 6 | -3
Cc1ccc(CN2CCNC(=O)C2CC(=O)NCC(F)(F)F)o1 (stereo unspecified) | -4 | 27* | -3 | 1 | -13 | 12
COCCCN1C(=O)C(CC(=O)NCc2ccco2)CC(C(=O)N(C)C)=C1C (stereo unspecified) | 0 | -9 | -19 | 1 | 1 | 2
Nc1nc(NCCOCCO)nc(NC2CCCCC2)c1[N+](=O)[O-] | 6 | 28* | 3 | 2 | -4 | 3
SMILES | CHRM5 agonist | CHRM5 antagonist | M4 antag | M4 ag | CHRM5 PAM | CHRM4 PAM
Cc1ccc(NS(=O)(=O)c2ccc(C(=O)N3CC(C)OC(C)C3)cc2)cc1 (stereo unspecified) | 31* | 10 | 2 | 24 | -9 | 7
O=c1c2cc(NC(=S)N3CCCC3)ccc2nc2n1CCCCC2 | -1 | 21 | 1 | 17 | -21 | -15
CC1Cc2nc(SCC(=O)NCc3ccccc3)n(Cc3ccccc3)c(=O)c2S1 (stereo unspecified) | -4 | -4 | 38* | 4 | -6 | -16
C=CCC(CC=C)(NC(=O)c1ccccc1)c1ccccc1 | -7 | 6 | 5 | -2 | -11 | -7
O=C(Nc1ccccc1N1CCN(c2ccc(F)cc2)CC1)C12CC3CC(CC(C3)C1)C2 | -4 | 1 | 0 | -1 | 20* | 1
Cc1ccc(OCc2cc(C(=O)N(C)Cc3cc(C4CC4)n[nH]3)no2)cc1C | 5 | -23 | -7 | 8 | 3 | 3
Cc1cc(C)cc(NC(=O)NCc2c(-c3ccccc3)noc2C)c1 | -3 | -2 | -12 | 1 | 10 | 7
Cc1ccc2c(c1)CCCN2C(=O)CCc1nc2ccccc2c(=O)[nH]1 | 7 | -1 | 0 | 3 | -6 | 3
CC(C)(C)C(=O)NC(=S)NNC(=O)C(c1ccccc1)c1ccccc1 | 111* | 52* | 76* | 154* | -34 | -43
C=CC[n+]1c(/C=C2\C=Cc3cc(C)ccc3N2CC)ccc2ccccc21 | 5 | 37* | 33* | 12 | -15 | -21
CC(=O)c1c(C)nc2ccc(Br)cc2c1-c1ccccc1 | -2 | -4 | -9 | 0 | -1 | 7
CCCCc1c(-c2ccc(OC)cc2)ncn1CCc1ccccc1OC | 2 | 10 | 33* | 10 | -21 | -13
Cc1sc(NC(=S)NC(=O)c2ccco2)c(C(N)=O)c1C | 1 | 31* | 1 | 13 | -19 | -6
COc1ccc(CNC(C)C23CC4CC(CC(C4)C2)C3)c(OC)c1OC (stereo unspecified) | -5 | 2 | 4 | 6 | 9 | -4
Cc1ccc(NC(=S)N(CCCN2CCOCC2)Cc2cccs2)c(C)c1 | -4 | 4 | -9 | 1 | 4 | 0
CCOC(=O)Cn1cc(C(=O)C(=O)N2CCOCC2)c2ccccc21 | -2 | 11 | 1 | 1 | 5 | 10
CCNC(=O)CCSc1nnc(-c2ccncc2)o1 | -1 | 13 | 3 | 0 | 6 | 24*
Cc1cc(C)cc(N(CCC(=O)O)S(=O)(=O)c2ccc(Cl)cc2)c1 | 1 | -10 | 36* | -1 | 7 | -3
